Results on seven compounds are retold here after PMC11742495 (Breast Cancer Research : BCR, 2025).

The target in data set [1] is T1, Y537S ERα-SRC3 interaction (Homo sapiens, UniProt P03372, Y537S).
T1 sequence (P03372 1-595 Y537S): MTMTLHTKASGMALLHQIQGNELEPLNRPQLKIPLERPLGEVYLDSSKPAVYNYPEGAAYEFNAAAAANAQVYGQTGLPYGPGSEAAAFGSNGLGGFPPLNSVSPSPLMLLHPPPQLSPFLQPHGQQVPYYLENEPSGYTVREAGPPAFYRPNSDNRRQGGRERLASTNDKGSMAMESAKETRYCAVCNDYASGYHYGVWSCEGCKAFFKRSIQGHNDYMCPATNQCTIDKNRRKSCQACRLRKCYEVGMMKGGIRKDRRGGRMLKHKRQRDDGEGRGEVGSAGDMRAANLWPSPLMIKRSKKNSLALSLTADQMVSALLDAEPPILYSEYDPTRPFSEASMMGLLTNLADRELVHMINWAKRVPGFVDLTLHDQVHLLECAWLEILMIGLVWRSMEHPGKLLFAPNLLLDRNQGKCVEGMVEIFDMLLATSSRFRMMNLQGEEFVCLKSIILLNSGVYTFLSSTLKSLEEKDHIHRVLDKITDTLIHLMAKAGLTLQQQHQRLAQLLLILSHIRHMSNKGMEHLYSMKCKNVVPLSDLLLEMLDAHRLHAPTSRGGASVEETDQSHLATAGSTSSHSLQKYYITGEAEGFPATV
As to the kind of experiment: cell-based. The settings on record: for IC50: 1 nM E2, 48 h. The data set is classed as cell-based.

In the next data set the target is T2, WT ERα-SRC3 interaction (Homo sapiens, UniProt P03372).
T2 sequence (P03372 1-595): T1 sequence (P03372 1-595 Y537S) with S537Y
In words: cell-based. As to conditions: 1 nM E2, 48 h.

For another data set, the system named is endometrium. In words: Uterine SERM agonist study. The data set is classed as in vivo, BALB/c mice. As to conditions: ovariectomized mice, three days of treatment, with and without E2. The procedure, abridged:
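Adult ovariectomized BALB/c mice were randomized to 8 groups and dosed once daily for 3 consecutive days. Treatments: vehicle (0.2% Tween 80/0.5% CMC); E2 (0.1 mL of 0.1 µg/mL in 95% cottonseed oil/5% ethanol); test compound 50 mg/kg orally; reference SERM 50 mg/kg in vehicle; reference SERD 25 mg/kg in cottonseed oil/ethanol. Each active arm was run ± E2. Uteri were weighed, formalin-fixed, embedded and H&E-stained.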

Data set [2] concerns heterozygous, luciferase-tagged Y537S ESR1 MCF7 xenograft. As to the kind of experiment: Comparative murine xenograft study T6I-29-1A vs ICI. The data set is classed as in vivo, NOD/SCID mice.
The conditions of data set [3]: cited from earlier work.
[4] abbreviates: difference between WT-SRC3 and Y537S-SRC3.
[5] abbreviates: 25 mg/kg, T6I-29-1A IP five times per week, ICI SC once per week, vs vehicle.

Where a chain is given by its changes, count along the chain named. Where two headings read alike, the source gives them in different places.

In turn, `Oc1ccc2c(c1)CC[C@H](c1ccccc1)[C@@H]2c1ccc(OCCN2CCCC2)cc1` [Laso, lasofoxifene] yielded a ΔIC50 in data set [1] (setting [4]) of 9.59.

A word on the IC50: it is the concentration needed to halve the response being measured. Higher therefore signals a need for much substance. As for `C[C@@H]1Cc2c([nH]c3ccccc23)[C@@H](c2c(F)cc(NC3CN(CCCF)C3)cc2F)N1CC(F)(F)CO` [Gir, giredestrant], the IC50 at WT ERα-SRC3 interaction (WT-SRC3 IC50 ± StDev) is 0.68 ± 0.25 nM; against WT ERα-SRC3 interaction (WT-SRC3 Log(IC50) ± StDev) it was 0.676 nM; in data set [1] (Y537S-SRC3 IC50 ± StDev), 47.6 ± 11.4 nM; in data set [1] (Y537S-SRC3 Log(IC50) ± StDev) it was 47.9 nM. Besides, the ΔIC50 in data set [1] (setting [4]) is 46.95.

For `C[C@]12CC[C@@H]3c4ccc(O)cc4C[C@@H](CCCCCCCCC[S+]([O-])CCCC(F)(F)C(F)(F)F)[C@H]3[C@@H]1CC[C@@H]2O` (stereo partly shown) [ICI, fulvestrant], the endometrium thickness entry in the data set with endometrium is recorded as “diminished the thickness”. Besides, in data set [2] (25 mg/kg SC once per week), the “tumor bioluminescent signal (IVIS) vs vehicle” value is “no significant difference in bioluminescent signal”. The final uterine weights entry in data set [2] (25 mg/kg, T6I-29-1A IP five times per week, ICI SC once per week) is “significantly decreased final uterine weights”. Also, in data set [2] (setting [5]), the survival result is listed as “significantly prolonged” and the “tumor growth (digital caliper)” value is on record as “significantly blunted tumor growth”. Also, the “ER target gene expression in tumors (RT-qPCR)” value in data set [2] (no significance noted) is reported as “heightened”.

`C[C@@H]1Cc2c(ccc3[nH]ncc23)[C@@H](c2ccc(NC3CN(CCCF)C3)cn2)N1CC(F)(F)F` [Cam, camizestrant] displayed a ΔIC50 in data set [1] of 44.67.

On to `CCNCCc1ccc(CN(CC)c2cc(OC)ccc2[C@@H]2CCc3cc(O)ccc3C2)cc1` [Rad1901, elacestrant], for which the ΔIC50 in data set [1] (setting [4]) is 3560.03.

`CC/C(=C(\c1ccc(O)cc1)c1ccc(OCCN(C)C)cc1)c1ccccc1` [Compound 4OHT, 4-hydroxytamoxifen]: the endometrium thickness entry in the data set on endometrium is reported as “significantly increased width”.

As to `CC/C(=C(\c1ccccc1)c1ccc(OCCN(C)C)cc1)c1ccccc1` [tamoxifen], in data set [3], the protein binding result was “greater than 98%”.
